Experimental findings from ChEMBL document CHEMBL4196091 (Eur J Med Chem, 2018) are described below.

The structures appear in SMILES notation. Calls of active or inactive are those of the source. The rule behind the calls is not given here.

The subject of test [1] is HT-29. The test is described as follows: Downregulation of c-Myc gene expression in human HT-29 cells assessed as c-Myc mRNA level at […] after 48 hrs by RT-PCR method (reference value: 100%). Type of test: functional.
Test [2] deals with A549. Nature of the test: Cell cycle arrest in human A549 cells assessed as accumulation at sub-G0 phase at 15 nM after 24 hrs by propidium iodide staining based flow cytometry (reference value: 2 +/- 1%). Type of test: functional. An outline of the steps:
(§1)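 A549 cells maintained in DMEM (1 g/L glucose, 2 mM glutamine, penicillin/streptomycin/amphotericin B, 10% FBS) and treated for 24 h. Cells were then fixed, RNase-treated and stained with propidium iodide. DNA content was measured by flow cytometry to give cell-cycle phase distribution, including a sub-G1 peak. Data are means (±SD) of two experiments.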
(In general: Flow cytometry measures light scatter and fluorescence of single cells or particles in a stream.)

The subject of test [3] is A549. The test is described as follows: Cell cycle arrest in human A549 cells assessed as accumulation at G2/M phase at 15 nM after 24 hrs by propidium iodide staining based flow cytometry (reference value: 11 +/- 4%). Type of test: functional. The method, boiled down:
as §1

For test [4], the system named is HT-29. The test is described as follows: Inhibition of VEGF protein secretion in human HT-29 cells assessed as VEGF protein level at […] after 48 hrs by ELISA (reference value: 100%). Type of test: functional. More on the design: scale not given: the % may be the effect or the level left. For orientation: In an ELISA, binding on a coated surface is turned into a signal by an enzyme label.

The subject of a further test is HEK293. The test is described as follows: Antiproliferative activity against HEK293 cells after 2 days by MTT assay. Format: ADME, cell-based. The conditions noted are these: Homo sapiens, HEK293, 48 h.
Test [5] concerns A549. The test is described as follows: Cell cycle arrest in human A549 cells assessed as accumulation at G0/G1 phase at 15 nM after 24 hrs by propidium iodide staining based flow cytometry (reference value: 73 +/- 3%). Format: functional. An outline of the steps:
as §1

Test [6] relates to HT-29. Nature of the test: Downregulation of VEGF gene expression in human HT-29 cells assessed as VEGF mRNA level at […] after 48 hrs by RT-PCR method (reference value: 100%). Format: functional.
For another test, the system named is MCF7. Nature of the test: Antiproliferative activity against human MCF7 cells after 2 days by MTT assay. Format: functional, cell-based. The settings on record: MCF7, 48 h. On the technique in general: Formazan colour is commonly taken as a measure of viable cells.
Test [7] relates to A549. The test is described as follows: Antiproliferative activity against human A549 cells after 2 days by MTT assay. Type of test: functional, cell-based. The conditions noted are these: A549, 48 h.
The test system of test [8] is A549. The test is described as follows: Cell cycle arrest in human A549 cells assessed as accumulation at S phase at 15 nM after 24 hrs by propidium iodide staining based flow cytometry (reference value: 15 +/- 6%). Type of test: functional. The method, boiled down:
as §1

Test [9] deals with HT-29. Nature of the test: Antiproliferative activity against human HT-29 cells after 2 days by MTT assay. Format: functional, cell-based. The conditions noted are these: HT-29, 48 h.
The subject of test [10] is HT-29. The test is described as follows: Downregulation of hTERT gene expression in human HT-29 cells assessed as hTERT mRNA level at […] after 48 hrs by RT-PCR method (reference value: 100%). Type of test: functional.
Test [11] deals with A549. The test is described as follows: Cell cycle arrest in human A549 cells assessed as accumulation at G2/M phase at 3 nM after 24 hrs by propidium iodide staining based flow cytometry. Format: functional. An outline of the steps:
as §1

The test system of test [12] is A549. Nature of the test: Cell cycle arrest in human A549 cells assessed as accumulation at G0/G1 phase at 50 nM after 24 hrs by propidium iodide staining based flow cytometry (reference value: 73 +/- 3%). Format: functional. An outline of the steps:
as §1

Test [13] concerns A549. The test is described as follows: Cell cycle arrest in human A549 cells assessed as accumulation at sub-G0 phase at 50 nM after 24 hrs by propidium iodide staining based flow cytometry (reference value: 2 +/- 1%). Format: functional. An outline of the steps:
as §1

For test [14], the system named is A549. Nature of the test: Cell cycle arrest in human A549 cells assessed as accumulation at S phase at 50 nM after 24 hrs by propidium iodide staining based flow cytometry (reference value: 15 +/- 6%). Type of test: functional. An outline of the steps:
as §1

Test [15] relates to A549. The test is described as follows: Cell cycle arrest in human A549 cells assessed as accumulation at G2/M phase at 50 nM after 24 hrs by propidium iodide staining based flow cytometry (reference value: 11 +/- 4%). Type of test: functional. An outline of the steps:
as §1

In test [16] the test system is A549. Nature of the test: Cell cycle arrest in human A549 cells assessed as accumulation at S phase at 20 nM after 24 hrs by propidium iodide staining based flow cytometry (reference value: 15 +/- 6%). Format: functional. An outline of the steps: as §1
For test [17], the system named is A549. The test is described as follows: Cell cycle arrest in human A549 cells assessed as accumulation at G2/M phase at 20 nM after 24 hrs by propidium iodide staining based flow cytometry (reference value: 11 +/- 4%). Type of test: functional. The method, boiled down: as §1
The subject of test [18] is A549. The test is described as follows: Cell cycle arrest in human A549 cells assessed as accumulation at G0/G1 phase at 20 nM after 24 hrs by propidium iodide staining based flow cytometry (reference value: 73 +/- 3%). Format: functional. The method, boiled down:
as §1

In test [19] the test system is A549. Nature of the test: Cell cycle arrest in human A549 cells assessed as accumulation at sub-G0 phase at 20 nM after 24 hrs by propidium iodide staining based flow cytometry (reference value: 2 +/- 1%). Format: functional. The method, boiled down:
as §1

For test [20], the system named is HT-29. Nature of the test: Downregulation of VEGF gene expression in human HT-29 cells assessed as VEGF mRNA level at 10 nM after 48 hrs by RT-PCR method (reference value: 100%). Type of test: functional. An outline of the steps: (§2)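 HT-29 cells were taken at 70–80% confluence and seeded at 1.5 x 10^5 per well. After 24 h they were exposed to compound for 48 h. Total RNA was isolated and TaqMan RT-qPCR run for VEGF-A, c-MYC and hTERT, normalized to β-actin. Expression is given as percent of DMSO control, with at least three measurements and one-sample t-tests.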

Test [21] has as its system HT-29. The test is described as follows: Downregulation of hTERT gene expression in human HT-29 cells assessed as hTERT mRNA level at 10 nM after 48 hrs by RT-PCR method (reference value: 100%). Type of test: functional. An outline of the steps: as §2
In test [22] the test system is HT-29. Nature of the test: Downregulation of c-Myc gene expression in human HT-29 cells assessed as c-Myc mRNA level at 10 nM after 48 hrs by RT-PCR method (reference value: 100%). Format: functional. An outline of the steps:
as §2

Test [23] deals with HT-29. The test is described as follows: Inhibition of VEGF protein secretion in human HT-29 cells assessed as VEGF protein level at 10 nM after 48 hrs by ELISA (reference value: 100%). Type of test: functional. More on the design: scale not given: the % may be the effect or the level left.

As to `COc1cc2c(c(OC)c1OC)-c1ccc(OC)c(=O)cc1[C@@H](NC(=O)c1ccccc1Cl)CC2`, the Activity stood at 38% in the test with HT-29 [1]; 3% with A549 [2]; 55% in the test on A549 [3]; 54% with HT-29 [4]; 11% with A549 [5]; 32% with HT-29 [6]. For the same compound, the Activity amounted to 26% in the test on A549 [8] and 54% in the test on HT-29 [10]. Besides, the IC50 in the test on HEK293 is 5.93 nM; with MCF7, 4.5 nM; in the test on A549 [7], 13 nM; with HT-29 [9], 2.3 nM. Further, in the test with A549 [11], the outcome was Active.

Regarding `COc1cc2c(c(OC)c1OC)-c1ccc(OC)c(=O)cc1[C@@H](NC(=O)c1ccccc1)CC2`, the Activity stood at 29% in the test on A549 [12], 4% in the test on A549 [13], 28% in the test with A549 [14] and 40% with A549 [15]. In addition, the concentration for half-maximal inhibition (IC50) in the test on HEK293 came out at 13 nM; with MCF7, 5 nM; with A549 [7] it was 10 nM; in the test on HT-29 [9], 8.1 nM.

Regarding `COc1cc2c(c(OC)c1OC)-c1ccc(OC)c(=O)cc1[C@@H](NC(=O)c1ccc(Cl)cc1)CC2`, the Activity with HT-29 [1] is 37%; in the test on A549 [2], 2%; in the test on A549 [3] it was 48%; in the test with HT-29 [4] it was 54%; in the test with A549 [5], 27%; in the test with HT-29 [6] it was 37%. In addition, the Activity in the test on A549 [8] came to 14%; in the test on HT-29 [10], 73%. The IC50 with HEK293 is 10.1 nM; with MCF7, 6.7 nM; in the test with A549 [7] it was 6.6 nM; with HT-29 [9] it was 1.79 nM. Besides, the result in the test with A549 [11] was Active.

Regarding `COc1cc2c(c(OC)c1OC)-c1ccc(OC)c(=O)cc1[C@@H](NC(=O)Cc1ccccc1)CC2`, the Activity in the test with A549 [16] is reported as 16%; with A549 [17] it was 60%; in the test with A549 [18], 19%; in the test on A549 [19], 5%. Further, the half-inhibitory concentration (IC50) was found to be 3.9 nM in the test on HEK293, 2.6 nM with MCF7, 2.8 nM in the test on A549 [7] and 2.84 nM in the test with HT-29 [9].

As to `COc1cc2c(c(OC)c1OC)-c1ccc(OC)c(=O)cc1[C@@H](NC(=O)c1ccc(C)cc1)CC2`, the Activity with A549 [12] was 44%; in the test on A549 [13], 13%; with A549 [14] it was 26%; in the test on A549 [15] it was 16%. Besides, the IC50 came to 16.1 nM in the test with HEK293, 31 nM in the test with MCF7, 8.8 nM with A549 [7] and 9 nM with HT-29 [9].

For the compound `COc1cc2c(c(OC)c1OC)-c1ccc(OC)c(=O)cc1[C@@H](NC(=O)CI)CC2`, the Activity amounted to 42% in the test on HT-29 [20], 59% in the test on HT-29 [21], 42% in the test with HT-29 [22] and 89% in the test with HT-29 [23]. Besides, the IC50 was determined as 19 nM in the test with HEK293, 4.1 nM with MCF7, 31 nM in the test with A549 [7] and 10 nM in the test with HT-29 [9].

A word on the IC50: it is the concentration that inhibits the measured activity by half.
